In brackets after ≈: the same amount, converted by molar mass.
How the values were obtained:
[1] = Water solubility evaluation; format: physicochemical; details: deionized water
Method in brief: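 Compound was added to deionized water to supersaturation and stirred for 24 h at 25 °C. The mixture was centrifuged at 8000 × g, 25 °C, for 20 min. The supernatant was freeze-dried and the residue weighed.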

[2] = test system: mammalian mucosal α-glucosidase (rat intestinal acetone powder, RIAP); test: Glucose generation rate; format: in vitro ADME; details: 5 mg/mL substrate, RIAP-derived α-glucosidase, 2 h
Method in brief: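 Rat intestinal acetone powder (0.5 g) was extracted in 10 mL 100 mM sodium phosphate (pH 6.2) at 4 °C for 24 h and centrifuged. The supernatant was freeze-dried and re-dissolved in 10 mL of the same buffer as α-glucosidase. Test compound at 5 mg/mL was incubated with the enzyme. Aliquots were taken at 0, 10, 20, 30, 60 and 120 min, heat-inactivated for 10 min, and glucose was measured with a glucose assay kit.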

[3] = vs sucrose; stated without own test, ref not given; cited from earlier work
[4] = Static in vitro digestion simulation; format: in vitro ADME, human; details: oral, gastric and intestinal phases, 37 °C
Method in brief: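 Static digestion of 50 mg test compound ran at 37 °C with stirring. Oral phase: saliva pH 7.0 (1.5 mM CaCl₂, 75 U/mL amylase), sampled at 5 min. Samples were heat-stopped (100 °C, 5 min), centrifuged and filtered, and glucose was measured by kit.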

[5] = Storage stability in aqueous solution; format: physicochemical; details: 1 month, 25 °C
Method in brief: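 Aqueous solutions of 1–2% (w/v) were held at 25 °C for up to 1 month. Compound remaining in the supernatant at 0, 7, 15 and 30 days was quantified by HPLC.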

HFD-fed C57BL/6 N mice [6] = test: Immunoblot of tissue lysates from HFD-fed mice; format: in vivo, mouse; details: 0.2 g/L in drinking water, 16 weeks
Method in brief: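 Mice were on a 16-week 60% kcal-fat HFD with test compound at 0.2 g/L in drinking water or plain water. Liver, gWAT and BAT lysates came from median-body-weight mice. Equal protein was run on SDS-PAGE, transferred to nitrocellulose and blocked in 5% skim milk. Primary antibodies (ACC, FAS, UCP1, p-PLIN, HSP90) ran overnight at 4 °C, then secondary 2–3 h at room temperature. Detection was by ECL with band densitometry, n = 4 per group.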

[7] = Thermogravimetric analysis; format: physicochemical; details: TGA
[8] = TGA; cited from earlier work
rats = details: cited from earlier work
[9] = pH stability in Britton–Robinson buffer; format: physicochemical
Method in brief: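 Compound was dissolved at 0.05% (w/v) in Britton–Robinson buffer over pH 1.4–10. The amount remaining was quantified by HPLC.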

HFD-fed C57BL/6 N mice [10] = test: HFD-induced obesity in mice: body weight, intake, tissue weight, histology; format: in vivo, mouse; details: 0.2 g/L in drinking water, 16 weeks
Method in brief: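 Eight-week-old C57BL/6N mice were kept on a 60% kcal-fat HFD for 16 weeks with test compound at 0.2 g/L in drinking water ad libitum, or plain water. Estimated intake was about 0.675 mg/mouse/day. Body weight was taken weekly and food/water every other day (n = 10). Median-weight mice gave formalin-fixed paraffin sections (gWAT 7 μm, liver 5 μm), H&E stained (n = 5). Adipocyte size came from about 3,000 cells, four images per mouse. Data are mean ± SEM.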

HFD-fed C57BL/6 N mice [11] = test: Serum analysis of HFD-fed mice; format: in vivo, mouse; details: 0.2 g/L in drinking water, 16 weeks
Method in brief: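 After 16 weeks of 60% kcal-fat HFD with test compound at 0.2 g/L in drinking water or plain water, mice were euthanised with CO2. Blood was taken by cardiac puncture. An automated chemistry analyser measured serum cholesterol, TG, ALT, AST and glucose (n = 5 per group). Data are mean ± SEM with one-way ANOVA and Dunnett's or Tukey's test.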

In the case of `C=C1C[C@@]23CC[C@H]4[C@@](C)(CCC[C@@]4(C)C(=O)O[C@@H]4O[C@H](CO)[C@@H](O)[C@H](O)[C@H]4O)[C@@H]2CC[C@]1(O[C@@H]1O[C@H](CO)[C@@H](O)[C@H](O)[C@H]1O[C@@H]1O[C@H](CO)[C@@H](O)[C@H](O)[C@H]1O)C3` [ST, stevioside], the solubility at 24 h [1] is listed as 11 ± 3.11 mg/mL (≈ 13.6 mM), the Glucose released [2] is listed as “almost no glucose release” and the “Sweetness relative to sucrose” value [3] is listed as 250 times. For the same molecule, the “Hydrolysis in in vitro simulated digestion” value [4] was 2%.

For rebaudioside A [Reb A], the Water solubility ([1]; stirred 24 h at 25 °C) was 5.10 ± 2.93 mg/mL, the Glucose released [2] was “almost no glucose release” and the “Initial concentration remaining after storage, 1% (w/v) aqueous solution” value ([5]; 1% (w/v)) was 52.61 ± 1.69%. For the same molecule, the “Initial concentration remaining after storage, 2% (w/v) aqueous solution” value ([5]; 2% (w/v)) was 32.14 ± 3.78%, the “ACC protein expression in liver” value (HFD-fed C57BL/6 N mice [6]) was “increased” and the “p-PLIN protein level in gWAT” value (HFD-fed C57BL/6 N mice [6]; vs control) was “substantially decreased”. The “Temperature at which second-stage mass loss commenced” value [7] was 280–290 °C, the “Initial mass retained at 597 °C” value ([7]; 597 °C) was 9.92 ± 0.45% and the “Initial mass retained, second-stage mass loss” value ([7]; stage commencing at approximately 280–290 °C) was 19.89 ± 1.67%. The “Second-stage mass loss temperature previously reported” value [8] was 284.71 °C, the “No-observed-adverse-effect level (NOAEL)” value (rats) was 4100 mg/kg/day and the “Sweetness relative to sucrose” value [3] was 250 times. For the same molecule, the “Initial concentration retained at pH 1.4” value ([9]; pH 1.4, 0.05% (w/v) in Britton–Robinson buffer) was 25.26 ± 3.19%, the “Initial concentration retained at pH 2” value ([9]; pH 2, 0.05% (w/v) in Britton–Robinson buffer) was 82.67 ± 2.39% and the “Initial concentration retained at pH 10” value ([9]; pH 10, 0.05% (w/v) in Britton–Robinson buffer) was 84.56 ± 1.68%. For the same molecule, the “Hydrolysis in in vitro simulated digestion” value [4] was 2%, the “Crown-like structure (CLS) in gWAT, inflammatory indicator” value (HFD-fed C57BL/6 N mice [10]) was “significantly increased” and the “Number of large adipocytes in gWAT” value (HFD-fed C57BL/6 N mice [10]) was “remained unchanged”. The “Water intake and food consumption” value (HFD-fed C57BL/6 N mice [10]) was “comparable across the groups”, the gWAT weight (HFD-fed C57BL/6 N mice [10]) was “did not increase” and the Body weight (HFD-fed C57BL/6 N mice [10]; vs control) was “no effect”. For the same molecule, the “Serum TG” value (HFD-fed C57BL/6 N mice [11]) was “remained unchanged” and the Serum cholesterol (HFD-fed C57BL/6 N mice [11]) was “remained unchanged”.
